Experimental data: ChEMBL document CHEMBL3244297, “In vitro antiplaque properties of a series of alkyl bis(biguanides)” (1978)

Legend:
Format in all cases: functional
[1] = system: Actinomyces naeslundii; experiment: Antiplaque activity against Actinomyces naeslundii ATCC 12104 assessed as growth inhibition of adherent cells on saliva coated bovine tooth slabs
Procedure, shortened: (§1)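 Tooth slabs were treated with the test agents at a series of molar concentrations. The value is the lowest molar concentration (M × 10⁴) that gave >90% inhibition of growth of adherent cells, based on triplicate sets.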

[2] = system: Streptococcus mutans; experiment: Antiplaque activity against wild type Streptococcus mutans 6715-13 assessed as growth inhibition of adherent cells on saliva coated bovine tooth slabs; procedure, shortened: as §1
[3] = system: Actinomyces viscosus; experiment: Antiplaque activity against Actinomyces viscosus M-100-2000 assessed as growth inhibition of adherent cells on saliva coated bovine tooth slabs; procedure, shortened: as §1
[4] = system: Streptococcus mutans; experiment: Antibacterial activity against wild type Streptococcus mutans 6715-13 assessed as growth inhibition by tube dilution assay
Procedure, shortened: (§2)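 Standard tube dilution assay, modified so that adherent cells were dispersed before cell density was read spectrophotometrically at 540 nm. The value is the minimum inhibitory concentration, given in molar units.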

[5] = system: Actinomyces naeslundii; experiment: Antibacterial activity against Actinomyces naeslundii ATCC 12104 assessed as growth inhibition by tube dilution assay; procedure, shortened: as §2
[6] = system: Actinomyces viscosus; experiment: Antibacterial activity against Actinomyces viscosus M-100-2000 assessed as growth inhibition by tube dilution assay; procedure, shortened: as §2

In the case of `N=C(NCCCCCCNC(=N)NC(=N)Nc1ccc(Cl)cc1)NC(=N)Nc1ccc(Cl)cc1.O=C(O)[C@H](O)[C@@H](O)[C@H](O)[C@H](O)CO`, the “MIC>90” value [1] is reported as greater than 100 ×10⁻⁴ M, the “MIC>90” value [2] is reported as 10 ×10⁻⁴ M and the “MIC>90” value [3] is reported as greater than 10 ×10⁻⁴ M. It also gave an MIC [4] of 10 µM, an MIC [5] of 10 µM and an MIC [6] of 10 µM.

`CCCCCC(CC)CNC(=N)NC(=N)NCCCCNC(=N)NC(=N)NCC(CC)CCCCC.Cl` (stereo not given) was tested, and the “MIC>90” value [1] was 0.5 ×10⁻⁴ M, the “MIC>90” value [2] was 100 ×10⁻⁴ M and the “MIC>90” value [3] was 10 ×10⁻⁴ M. The MIC [4] was 10 µM, the MIC [5] was 10 µM and the MIC [6] was 10 µM.

In the case of `CCCCCCCCCNC(=N)NC(=N)NCCCCNC(=N)NC(=N)NCCCCCCCCC.Cl`, the “MIC>90” value [1] is reported as 1 ×10⁻⁴ M, the “MIC>90” value [2] is reported as 70 ×10⁻⁴ M and the “MIC>90” value [3] is reported as 10 ×10⁻⁴ M. The MIC [4] was 100 µM, the MIC [5] was 10 µM and the MIC [6] was 10 µM.

In the case of `CCCCCCCCNC(=N)NC(=N)NCCCCCCNC(=N)NC(=N)NCCCCCCCC.Cl`, the “MIC>90” value [1] is reported as 0.5 ×10⁻⁴ M, the “MIC>90” value [2] is reported as 8 ×10⁻⁴ M and the “MIC>90” value [3] is reported as 5 ×10⁻⁴ M. The MIC [4] was 10 µM, the MIC [5] was 10 µM and the MIC [6] was 10 µM.

`CCCCCCCNC(=N)NC(=N)NCCCCCCCCNC(=N)NC(=N)NCCCCCCC.Cl` was tested, and the “MIC>90” value [1] was 0.5 ×10⁻⁴ M, the “MIC>90” value [2] was greater than 10 ×10⁻⁴ M and the “MIC>90” value [3] was greater than 10 ×10⁻⁴ M. It also gave an MIC [4] of 10 µM, an MIC [5] of 10 µM and an MIC [6] of 10 µM.

`CCCCCCNC(=N)NC(=N)NCCCCCCCCCCNC(=N)NC(=N)NCCCCCC.Cl` was tested, and the “MIC>90” value [1] was 0.5 ×10⁻⁴ M, the “MIC>90” value [2] was 10 ×10⁻⁴ M and the “MIC>90” value [3] was greater than 10 ×10⁻⁴ M. The MIC [4] was 10 µM, the MIC [5] was 10 µM and the MIC [6] was 10 µM.

For `CCCCCCCNC(=N)NC(=N)NCCCCCCNC(=N)NC(=N)NCCCCCCC.Cl`, the “MIC>90” value [1] was 0.5 ×10⁻⁴ M, the “MIC>90” value [2] was 50 ×10⁻⁴ M and the “MIC>90” value [3] was greater than 10 ×10⁻⁴ M. The MIC [4] was 10 µM, the MIC [5] was 10 µM and the MIC [6] was 1 µM.

For `CCCCCCNC(=N)NC(=N)NCCCCCCCCNC(=N)NC(=N)NCCCCCC.Cl`, the “MIC>90” value [1] was 1 ×10⁻⁴ M, the “MIC>90” value [2] was 3 ×10⁻⁴ M and the “MIC>90” value [3] was greater than 10 ×10⁻⁴ M. The MIC [4] was 10 µM, the MIC [5] was 10 µM and the MIC [6] was 1 µM.

With `CCCCCCNC(=N)NC(=N)NCCCCCCNC(=N)NC(=N)NCCCCCC.Cl` the “MIC>90” value [1] was 0.8 ×10⁻⁴ M, the “MIC>90” value [2] was 100 ×10⁻⁴ M and the “MIC>90” value [3] was 0.8 ×10⁻⁴ M. The MIC [4] was 10 µM, the MIC [5] was 10 µM and the MIC [6] was 1 µM.

With `CCCCC(CC)CNC(=N)NC(=N)NCCCCCCNC(=N)NC(=N)NCC(CC)CCCC.Cl.Cl` (stereo not given) [ALEXIDINE DIHYDROCHLORIDE] the “MIC>90” value [1] was 5 ×10⁻⁴ M, the “MIC>90” value [2] was greater than 100 ×10⁻⁴ M and the “MIC>90” value [3] was 0.5 ×10⁻⁴ M. The MIC [4] was 10 µM, the MIC [5] was 10 µM and the MIC [6] was 0.1 µM.
